Reference: ChEMBL document CHEMBL1147098, “Growth inhibition of Toxoplasma gondii and Plasmodium falciparum by nanomolar concentrations of 1-hydroxy-2-dodecyl-4(1H)quinolone, a high-affinity inhibitor of alternative (type II) NADH dehydrogenases” (Antimicrob Agents Chemother, 2007)
pIC50: −log10 of the molar value. Values belong to the molecule of their own block, whether it stands above or below them. Calls of active or inactive are those of the source. No cut-off for these calls is given here.

Tests used:
Toxoplasma gondii [1] = assay: Susceptibility of Toxoplasma gondii lacZ-transfected RH strain in human foreskin fibroblasts assessed as growth at 0.1 uM to 0.01 uM after 30 hrs by colorimetric assay; type: functional
How it was run: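 HFF infected with β-galactosidase-expressing RH strain and exposed to 1-hydroxy-2-alkyl-4(1H)quinolone alkyl derivatives at 0.1 and 0.01 μM. Replication quantified by colorimetric β-galactosidase assay with chlorophenol red-β-D-galactopyranoside substrate.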

Toxoplasma gondii [2] = assay: Inhibition of Toxoplasma gondii RH replication in human foreskin fibroblasts incubated for 24 hrs with drug after 2 hrs postinfection by immunofluorescence microscopy
Toxoplasma gondii [3] = assay: Inhibition of Toxoplasma gondii RH replication in human foreskin fibroblasts incubated for 24 hrs with drug after 36 hrs postinfection by immunofluorescence microscopy; type: functional, organism-based
HFF = assay: Inhibitory effect on metabolic activity of HFF cells upto 10 uM by Alamar Blue assay; type: functional, cell-based; settings: Homo sapiens
Toxoplasma gondii [4] = assay: Effect on Toxoplasma gondii RH growth in human foreskin fibroblasts incubated with 1 uM for 24 hrs assessed as recovery after 72 hrs without drug; type: functional
Toxoplasma gondii [5] = assay: Effect on Toxoplasma gondii RH growth in human foreskin fibroblasts incubated with 0.1 uM for 24 hrs assessed as recovery after 72 hrs without drug; type: functional
Toxoplasma gondii [6] = assay: Inhibition of Toxoplasma gondii lacZ-transfected RH strain in human foreskin fibroblasts assessed as beta galactosidase activity after 30 hrs by colorimetric assay; type: functional, organism-based
How it was run: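 lacZ-expressing RH tachyzoites (1 × 10^4/well) infected HFF for 4 h at 37°C in 1% DMEM without phenol red, washed, then exposed in duplicate to 1, 0.1, 0.01 and 0.001 μM with 100 μM chlorophenol red-β-D-galactopyranoside (final) at 37°C. Absorbance at 570 and 630 nm read at 30 h postinfection.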

Toxoplasma gondii [7] = assay: (§1) Effect on Toxoplasma gondii RH growth in human foreskin fibroblasts incubated with 0.1 uM for 24 hrs after 6 hrs postinfection assessed as recovery after 72 hrs without drug; type: functional
Toxoplasma gondii [8] = assay: Inhibition of invasion of Toxoplasma gondii RH in human foreskin fibroblasts assessed as decreased infection rate pretreated with 1 to 1000 nM after 2 hrs before infection; type: functional, organism-based
How it was run: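 Extracellular tachyzoites pretreated 2 h with 1 to 1,000 nM before infecting HFF; infection rate compared with untreated parasites.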

Toxoplasma gondii [9] = assay: as §1; type: functional; remark: listed apart in the source
Toxoplasma gondii [10] = assay: Inhibition of Toxoplasma gondii RH replication in human foreskin fibroblasts incubated for 24 hrs with drug after 2 hrs postinfection by immunofluorescence microscopy; type: functional, organism-based
Plasmodium falciparum [11] = assay: Reduced parasitaemia in Plasmodium falciparum FCBR ring stage parasites; type: functional, organism-based
How it was run: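 Sorbitol-synchronized FCBR ring-stage cultures (initial parasitemia 3.2%) in T25 flasks, exposed 48 h to 1 μM, 100 nM, 10 nM and 1 nM. Parasitemia counted on Giemsa-stained blood smears relative to DMSO control.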

Plasmodium falciparum [12] = assay: Inhibition of Plasmodium falciparum trophozoite replication after 36 hrs by fluorometric assay; type: functional, organism-based
How it was run: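 FCBR young trophozoites (2% initial parasitemia) in RPMI 1640 with 10% human plasma and group A erythrocytes, gassed 90% N2/5% O2/5% CO2, exposed 36 h to 1 μM-1 nM. Erythrocytes lysed with saponin, pellets solubilized in guanidium-HCl/sodium acetate, stained with Hoechst 33258, read at 340/460 nm in triplicate. 2 μM chloroquine defined background.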

Compound: CCCCCCCCCCCCCCc1cc(=O)c2ccccc2n1O
- Activity (Toxoplasma gondii [1]): 37.9%

Compound: CCCCCCc1cc(=O)c2ccccc2n1O
- Activity (Toxoplasma gondii [1]): 16.3%

Compound: O=C1C(O)=C([C@H]2CC[C@H](c3ccc(Cl)cc3)CC2)C(=O)c2ccccc21 [ATOVAQUONE]
- pIC50 (Toxoplasma gondii [2]): 8.05

Compound: CCCCCCCCc1cc(=O)c2ccccc2n1O
- Activity (Toxoplasma gondii [1]): 14.8%

Compound: CCCCCc1cc(=O)c2ccccc2n1O
- Activity (Toxoplasma gondii [1]): 98.2%

- pIC50 (Plasmodium falciparum [11]): 7.26
- pIC50 (Plasmodium falciparum [12]): 7.85
Compound: CCCCCCCCCCCCc1cc(=O)c2ccccc2n1O
- pIC50 (Toxoplasma gondii [3]): 8.40
- Activity (HFF): inactive
- Activity (Toxoplasma gondii [4]): 2.9%
- Activity (Toxoplasma gondii [5]): 49.3%
- pIC50 (Toxoplasma gondii [6]): 8.43
- Activity (Toxoplasma gondii [7]): 65.8%
- Activity (Toxoplasma gondii [1]): 42.6%
- Activity (Toxoplasma gondii [8]): inactive
- Activity (Toxoplasma gondii [9]): 65.8%
- pIC50 (Toxoplasma gondii [10]): 8.62
